Measurements taken from ChEMBL document CHEMBL4425108, “A Selective and Slowly Reversible Inhibitor of l-Type Amino Acid Transporter 1 (LAT1) Potentiates Antiproliferative Drug Efficacy in Cancer Cells” (J Med Chem, 2016).

Experiments:
[1] = target: T1, Large neutral amino acids transporter small subunit 1 (Homo sapiens, UniProt Q01650); test: Competitive inhibition of [14C]-L-leucine uptake at LAT1 in human MCF7 cells at 25 uM preincubated for 10 mins followed by addition of substrate measured during 5 mins by liquid scintillation counting; format: cell-based
T1 sequence (Q01650 whole entry): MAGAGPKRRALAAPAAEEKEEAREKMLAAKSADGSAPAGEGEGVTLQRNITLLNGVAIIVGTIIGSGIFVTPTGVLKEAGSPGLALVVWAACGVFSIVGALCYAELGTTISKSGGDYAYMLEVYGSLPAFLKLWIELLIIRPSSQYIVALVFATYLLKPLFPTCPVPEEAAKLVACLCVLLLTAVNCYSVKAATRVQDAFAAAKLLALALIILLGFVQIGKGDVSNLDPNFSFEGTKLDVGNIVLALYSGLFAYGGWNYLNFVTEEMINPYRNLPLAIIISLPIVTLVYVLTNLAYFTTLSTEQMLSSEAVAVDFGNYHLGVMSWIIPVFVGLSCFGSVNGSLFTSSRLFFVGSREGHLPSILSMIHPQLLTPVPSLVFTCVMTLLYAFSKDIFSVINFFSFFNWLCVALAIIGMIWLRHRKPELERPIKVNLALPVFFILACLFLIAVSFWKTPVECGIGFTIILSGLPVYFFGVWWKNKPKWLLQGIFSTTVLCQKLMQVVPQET
How it was run: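 MCF-7 cells seeded 1 × 10^5/well, used one day later. Washed and pre-incubated 10 min at 37 °C in choline-chloride HBSS (Na+-free, 25 mM HEPES, pH 7.4), then 5 min at 37 °C with 0.157 µM [14C]-L-leucine plus 1-1000 µM inhibitor (DMSO blank). Ice-cold washes, NaOH lysis, scintillation counting. IC50 by nonlinear regression over 8 concentrations. Mean ± SD, n=3.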

MCF7 [2] = test: Antiproliferative activity against human MCF7 cells assessed as reduction in cell viability measured after 72 hrs by resazurin dye-based fluorimetric analysis; format: functional
How it was run: (§1)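 MCF-7 cells were seeded at 2 × 10^4 cells/well on collagen-coated plates and treated one day later. Agents were given alone or combined (25 or 100 µM with 100 µM partner drug) in growth medium for 3 days. Viability was read daily by resazurin fluorescence (ex 560/em 590 nm) and expressed relative to untreated controls.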

MCF7 [3] = test: Antiproliferative activity against human MCF7 cells assessed as reduction in cell viability at 100 measured after 24 hrs by resazurin dye-based fluorimetric analysis; format: functional; how it was run: as §1
MCF7 [4] = test: Antiproliferative activity against human MCF7 cells assessed as reduction in cell viability at 100 measured after 48 hrs by resazurin dye-based fluorimetric analysis; format: functional; how it was run: as §1
[5] = target: T1, Large neutral amino acids transporter small subunit 1; test: Inhibition of LAT1 in human MCF7 cells assessed as potentiation of bestatin-induced antiproliferative activity by measuring reduction in cell viability at 100 uM measured after 72 hrs by resazurin dye-based fluorimetric analysis
How it was run: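 MCF-7 cells seeded 2 × 10^4/well on collagen-coated plates, treated one day later in growth medium with inhibitor (25 or 100 µM) plus bestatin or cisplatin (100 µM) for up to 3 days. Viability read daily by resazurin fluorescence (ex 560/em 590 nm). Viability is treated relative to untreated control. Mean ± SD, n=3.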

[6] = AUC (0 to 480 min) in mouse liver at 23 umol/kg, ip administered as bolus by LC-MS analysis; format: ADME, organism-based; set-up: dose 23 umol/kg, time < 8 hr, route intraperitoneal; conditions: in vivo, 8 h
How it was run: (§2)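 Male adult mice (25 ± 5 g) given a single i.p. bolus at 23 µmol/kg. The dosing solution was 1.36 mM in 10% (v/v) DMSO, 20% (w/v) hydroxypropyl-β-cyclodextrin and 0.9% NaCl. Animals were decapitated at seven time points from 10 to 480 min. Plasma and tissues were acetonitrile-precipitated with repaglinide internal standard and analysed by LC-MS. Parameters were derived from concentration–time data, mean ± SEM (n=3).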

[7] = AUC (0 to 480 min) in mouse brain at 23 umol/kg, ip administered as bolus by LC-MS analysis; format: ADME, organism-based; set-up: time < 8 hr, dose 23 umol/kg, route intraperitoneal; conditions: in vivo, 8 h; how it was run: as §2
[8] = Cmax in mouse prostate at 23 umol/kg, ip administered as bolus by LC-MS analysis; format: ADME, organism-based, Prostate gland; set-up: dose 23 umol/kg, route intraperitoneal; conditions: in vivo; how it was run: as §2
[9] = Fraction unbound in mouse heart at 23 umol/kg, ip administered as bolus by LC-MS analysis; format: ADME, organism-based
How it was run: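 Unbound fraction was measured by equilibrium dialysis at 100 µM in mouse plasma and in brain, liver, kidney, heart and prostate homogenates.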

[10] = Unbound AUC (0 to 480 mins) in mouse brain at 23 umol/kg, ip administered as bolus by LC-MS analysis; format: ADME, organism-based; conditions: in vivo
How it was run: (§3)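 Male mice (25 ± 5 g) dosed i.p. as a bolus at 23 µmol/kg in DMSO/hydroxypropyl-β-cyclodextrin/saline vehicle, sampled at time points 10–480 min; plasma and tissue homogenates (1:3 water) analysed by LC-MS. […] Mean ± SEM.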

[11] = Unbound AUC (0 to 480 mins) in mouse heart at 23 umol/kg, ip administered as bolus by LC-MS analysis; format: ADME, organism-based; conditions: in vivo; how it was run: as §3
[12] = fCmax in mouse plasma at 23 umol/kg, ip administered as bolus by LC-MS analysis; format: ADME, organism-based; conditions: in vivo; how it was run: as §3
[13] = fCmax in mouse prostate at 23 umol/kg, ip administered as bolus by LC-MS analysis; format: ADME, organism-based, Prostate gland; conditions: in vivo; how it was run: as §3
[14] = fCmax in mouse kidney at 23 umol/kg, ip administered as bolus by LC-MS analysis; format: ADME, organism-based; conditions: in vivo; how it was run: as §3
[15] = fCmax in mouse heart at 23 umol/kg, ip administered as bolus by LC-MS analysis; format: ADME, organism-based; conditions: in vivo; how it was run: as §3
[16] = Tmax in mouse plasma at 23 umol/kg, ip administered as bolus by LC-MS analysis; format: ADME, organism-based
How it was run: (§4)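 Adult male mice (25 ± 5 g) given a single i.p. bolus of 23 µmol/kg, dosing solution 1.36 mM in 10% (v/v) DMSO, 20% (w/v) hydroxypropyl-β-cyclodextrin, 0.9% NaCl in water. Decapitation at time points 10–480 min; plasma, brain, liver, prostate, kidney, heart collected. Acetonitrile precipitation with repaglinide internal standard, LC-MS (ESI positive). tmax and t½β taken from concentration-time data; mean ± SEM, n=3.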

[17] = Tmax in mouse heart at 23 umol/kg, ip administered as bolus by LC-MS analysis; format: ADME, organism-based; how it was run: as §4
[18] = target: T2, Large neutral amino acids transporter small subunit 1 (Mus musculus, UniProt Q9Z127); test: Drug uptake in mouse brain assessed as LAT1-mediated unidirectional transfer constant measured after perfusion; format: ADME, tissue-based; conditions: in vivo
T2 sequence (Q9Z127 whole entry, the tested form may be a part): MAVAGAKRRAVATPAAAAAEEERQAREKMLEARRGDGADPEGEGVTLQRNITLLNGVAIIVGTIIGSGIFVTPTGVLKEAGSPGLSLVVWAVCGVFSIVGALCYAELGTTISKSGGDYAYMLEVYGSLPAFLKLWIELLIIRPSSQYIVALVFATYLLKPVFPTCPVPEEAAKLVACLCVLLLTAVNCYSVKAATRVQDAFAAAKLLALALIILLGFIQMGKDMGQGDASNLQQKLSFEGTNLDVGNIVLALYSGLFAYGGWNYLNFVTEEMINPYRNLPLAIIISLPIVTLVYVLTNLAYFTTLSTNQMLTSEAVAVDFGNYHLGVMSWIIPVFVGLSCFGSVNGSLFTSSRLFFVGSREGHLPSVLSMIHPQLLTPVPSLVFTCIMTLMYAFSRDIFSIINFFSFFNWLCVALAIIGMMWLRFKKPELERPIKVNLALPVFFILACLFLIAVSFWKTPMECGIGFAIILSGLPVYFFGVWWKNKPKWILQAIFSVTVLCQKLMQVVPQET
How it was run: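 In situ brain perfusion in anaesthetised male mice used 100 µM compound at 37 °C, 2.5 mL/min, for 60 s, then 2 s drug-free buffer at 4 °C. Kin = Qtot/(Cpf × T); mean ± SD, n=3.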

[19] = target: T2, Large neutral amino acids transporter small subunit 1; test: Ratio of Kin for L-leucine to Kin for test compound for LAT1-mediated drug uptake in mouse brain; format: ADME, tissue-based; conditions: in vivo
How it was run: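 In situ brain perfusion in anaesthetised adult male mice (ketamine/xylazine i.p.) via right common carotid at 2.5 mL/min, 37 °C. Perfusate was 0.157 µM [14C]-L-leucine for 30 s or 100 µM test compound for 60 s, then 2 s drug-free buffer at 4 °C. Kin = Qtot/(Cpf × T). Mean ± SD, n=3-4.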

[20] = Metabolic stability in mouse liver microsomes at 37 degreeC in presence of NADPH regenerating system measured after 2 hrs by HPLC analysis; format: ADME, Microsome
How it was run: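 Incubated at 37 °C for 2 h with mouse liver S9 fraction or with mouse liver microsomes plus NADPH; monitored by UV-HPLC chromatograms.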

SMILES: CNC(=O)COc1ccc(-c2c(C#N)c(NC(=O)c3cccc(C[C@H](N)C(=O)O)c3)n3c(nc4ccccc43)c2C#N)cc1
- inhibition [1]: 55.1%
- Activity (MCF7 [2]): Dose-dependent effect
- IC50 (MCF7 [2]; MCF7, 72 h): 124 µM
- Activity (MCF7 [3]): 22.9%
- Activity (MCF7 [4]): 14.8%
- Activity [5]: 68.6%
- AUC [6]: 1930 nmol/g/min
- AUC [7]: 11 nmol/g/min
- Cmax [8]: 24.1 nmol/g
- fraction unbound [9]: 0.0162
- fAUC [10]: 0.1 nmol/g/min
- fAUC [11]: 4 nmol/g/min
- fCmax [12]: 0.19 nmol/mL
- fCmax [13]: 0.34 nmol/g
- fCmax [14]: 0.37 nmol/g
- fCmax [15]: 0.08 nmol/g
- Tmax [16]: 10 min
- Tmax [17]: 30 min
- Kin [18]: 8.2 ×10⁻⁵ ml/s/g
- Ratio [19]: 156
- Stability [20]: Stable
